Assay results from different studies.
Compare with care: the assays were run in different laboratories.
Target: Casein kinase I isoform epsilon (CSNK1E, Homo sapiens, UniProt P49674)

Compound | test | setting | quantity | value
Nc1ncc(-c2nc(N3CCOCC3)nc(N3CCOCC3)n2)c(C(F)F)n1 | binding, competition with immobilised ligand | 10 µM | remaining binding | 38%
CC(C)(C)c1cc(C=C(C#N)C#N)cc(Br)c1O | enzyme activity, inhibitor | 0.5 µM | remaining activity | 92.1%
Cc1nn(C)cc1-c1nc2c(N3CCN(Cc4ccc(Cl)cc4)CC3)c(Cl)cnc2[nH]1 | binding, competition with immobilised ligand | 1 µM | remaining binding | 99%
O=c1[nH]c2ccccc2n1C1CCN(Cc2ccc(-c3[nH]c4cc5ncnc5cc4nc3-c3ccccc3)cc2)CC1 | enzyme activity | 0.5 µM | remaining activity | 107%
N#CC1(c2ccccn2)CCN(Cc2cc(C(=O)O)c(=O)n3ccccc23)CC1 | cell-free assay, competition with immobilised ligand | 1 µM | remaining binding | 100%
Cn1cc(-c2cc(F)cc(N3CCn4c(cc5c4CCCC5)C3=O)c2CO)cc(Nc2ccc(N3CCN(C4COC4)CC3)cn2)c1=O | enzyme activity, inhibitor | 0.1 µM | inhibition | 12%
Cn1cncc1[C@@](O)(COc1ccc(C#N)cc1-c1ccc(OC(F)(F)F)cc1)c1ccc(C#N)cc1 | cell-free assay, competition with immobilised ligand | 1 µM | remaining binding | 100%
Cn1cc(-c2cccc(N3CCc4c(sc5c4CC(C)(C)C5)C3=O)c2CO)cc(Nc2ccncn2)c1=O | enzyme activity, inhibitor | 1 µM | inhibition | 1%
COc1ncccc1-c1cnn2ccc(N3CCN(C(=O)OC(C)C)CC3)nc12 | binding, competition with immobilised ligand | 1 µM | remaining binding | 86%
